Assay outcomes deposited in PubChem by several laboratories.
Only some compounds are listed: those with a hit (about 2.3% of all), similar ones and a draw of the others.
CSN inh = CSN deneddylation inhibition; Q92905; Purified CSN, SCF-Nedd8-OG deneddylation, fluorescence polarization; inhibition, % at 12.5 µM; 0.38% of 360,000 active; AID 651999;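 active = pattern-corrected inhibition above about 35%, with an unprinted fluorescence ratio check between 0.5 and 1.5, limit read from the data, passing the limit was not always enough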
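Assay system: purified human Csn5 enzyme expressed in HEK293T cells; measure: % inhibition; also added: SCFSkp2-Nedd8OG substrate at 10 nM final; technique: fluorescence polarization; times: reaction 90 min, room temperature; medium: Tris buffer pH 7.5, NaCl, DTT, Tween-20, trehalose, ovalbumin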
HNF4A DNA FP = change in binding of human HNF4 alpha to DNA; P41235; HNF4a-FITC DNA binding, fluorescence polarization, 1 h; activity change, % at 10 µM; 0.3% of 360,000 active; AID 1224865; in the data active = activity change above about 30%, passing the limit was not always enough
Target sequence (P41235 whole entry, looked up): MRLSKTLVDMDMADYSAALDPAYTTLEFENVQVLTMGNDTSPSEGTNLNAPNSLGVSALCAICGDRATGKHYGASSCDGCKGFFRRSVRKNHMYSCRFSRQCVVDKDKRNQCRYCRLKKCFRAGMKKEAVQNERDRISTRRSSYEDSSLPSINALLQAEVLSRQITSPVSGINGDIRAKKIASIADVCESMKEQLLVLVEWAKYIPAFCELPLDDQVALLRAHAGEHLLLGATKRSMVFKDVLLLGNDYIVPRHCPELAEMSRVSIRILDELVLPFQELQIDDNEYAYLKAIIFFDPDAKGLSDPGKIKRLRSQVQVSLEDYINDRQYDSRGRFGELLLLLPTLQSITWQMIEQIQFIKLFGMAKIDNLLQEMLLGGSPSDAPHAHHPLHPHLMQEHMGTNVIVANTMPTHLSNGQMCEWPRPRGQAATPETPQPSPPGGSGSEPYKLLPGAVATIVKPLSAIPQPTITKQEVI
CRFR2-BP antag = blocks CRF-induced signaling of the CRF-BP/CRF-R2 complex; AID 588475; inhibition, % at 11.8 µM; HEK293 CRF-R2/CRF-BP, CRF-induced calcium fluorescence; 0.59% of 350,000 active;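 active = inhibition of the ligand-induced calcium signal above about 50% at the single tested concentration, limit read from the data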
TPT1 inhibitor = blocks Candida albicans tRNA 2'-phosphotransferase; recombinant caTPT1, FP RNA substrate dephosphorylation; inhibition, % at 5 µM; 0.81% of 300,000 active; AID 1962;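 active = inhibition above the mean of all tested compounds plus 3 SD, set per screening campaign, cut at about 24% in these data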
CRFBP-R2 agonist = agonists of human CRF-binding protein/CRF-R2 receptor complex; HEK293 CRF-R2/CRF-BP, calcium dye fluorescence (FLIPR); percent of saturating CRF peptide response; activation, % at 13.2 µM; 0.46% of 350,000 active; AID 588473;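 active = activation of at least 50%, plus an integration ratio under a set limit after plate pattern correction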
Rpn11 block = inhibitors of human proteasome Rpn11; O00487; human 26S proteasome, Ub4-pepOG fluorescence polarization; 20S core pre-blocked with epoxomicin; calls only at 20 µM; 0.59% of 360,000 active;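 active = inhibition at 20 µM, scaled to each plate's controls, above about 33%, limit read from the data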
CSN5 deneddyl = Csn5 (human) deneddylation inhibition, single-concentration validation. shares compounds with CSN inh. AID 720654. 62% of 540 active. Csn5 deneddylation of SCF-Nedd8OG, fluorescence polarization, 90 min. inhibition, % at 16.6 µM; in the data active = inhibition above about 50%
MMP2 cntr CSN = blocks human MMP-2 in a CSN deneddylation counter-screen; inhibition, % at 16.6 µM; shares compounds with CSN inh; 33% of 540 active; recombinant MMP-2, FRET substrate fluorescence, 60 min;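 active = corrected plate-normalized z-score of 5 or more, or -5 or less, or inhibition of 15% or more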
Thrombin counter = thrombin (bovine) inhibition, counter-screen for CSN hits | bovine thrombin cleavage of Ub4-pepOG, fluorescence polarization | 49% of 540 active | inhibition, % at 16.6 µM | shares compounds with CSN inh | AID 720656;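 active = inhibition at or above a set limit, with a fluorescence interference ratio between 0.5 and a set maximum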
HNF4A confirm = change in binding of human HNF4 alpha to DNA, retest; shares compounds with HNF4A DNA FP; HNF4A-FITC DNA binding, fluorescence polarization, 1 h; activity change, % at 12.5 µM; 99% of 210 active; AID 1224897; call rule not given here
Numbers stand for hits; – = inactive; · = not tested or not shown; + = active, no number.

SMILES	CSN inh	HNF4A DNA FP	CRFR2-BP antag	TPT1 inhibitor	CRFBP-R2 agonist	Rpn11 block	CSN5 deneddyl	MMP2 cntr CSN	Thrombin counter	others
O=C(O)c1ccccc1SCc1cn2cc(Br)ccc2n1	–	–	–	–	–	–	·	·	·
O=C(CCl)Nc1nc(-c2ccco2)c(-c2ccco2)s1	43	–	–	–	–	–	79	–	–
O=C1/C(=C\c2ccc(O)c(O)c2)SC(=S)N1Cc1ccccc1	55	68	–	·	–	·	–	–	68
O=C(Nc1ccc([N+](=O)[O-])cc1Cl)c1cccc([N+](=O)[O-])c1	–	–	–	·	–	–	·	·	·
O=C1c2c(O)ccc(O)c2C(=O)c2c(NCCNCCO)ccc(NCCNCCO)c21	44	–	–	–	–	+	–	31	–
Fc1cccc(Cc2c(-c3ccco3)nc3c4ccccc4ccn23)c1	49	–	·	·	·	–	69	–	20
Cc1ccc(-c2cc(C(=O)N/N=C/c3ccc([N+](=O)[O-])o3)c3ccccc3n2)o1	39	–	–	·	–	–	107	–	–
O=C1C(=C(I)I)c2ccccc2-c2ccccc21	52	–	–	·	–	–	63	–	–
O=C(Nc1ccccc1)Oc1ccccc1N1CCOCC1	–	–	–	–	–	–	·	·	·
CC(C)Cn1c(N)c(C(=O)NCC2CCCO2)c2nc3ccccc3nc21 (stereo unspecified)	43	–	–	–	–	–	103	–	–
O=S(=O)(NCC1(N2CCOCC2)CCCCC1)c1ccccc1Cl	–	–	–	–	–	–	·	·	·
C[C@@H]1CN([C@@H](C)CO)C(=O)c2cc(Br)cnc2O[C@H]1CN(C)Cc1ccccc1C(=O)O	–	–	–	·	–	–	·	·	·
CCOCCn1c(CN2CCN(c3ccc(F)cc3)CC2)nc2c1c(=O)n(C)c(=O)n2C	–	–	–	–	–	–	·	·	·
COc1ccc2c(c1)c(C(=O)N/N=C/c1ccc(Br)cc1)c(C)n2C	–	–	–	–	–	–	·	·	·
Nc1cccc2c1C(=O)N(C(=O)/C=C/c1ccc(F)cc1)C2=O	37	–	–	–	–	–	69	–	–
O=C1/C(=C/c2ccc(O)cc2)SC(=S)N1Cc1cccnc1	–	51.5	–	–	106.6	–	·	·	·	HNF4A confirm=60.9
Nc1ccc(O)c2c1C(=O)c1ccccc1C2=O	–	–	–	–	–	–	·	·	·
CC(=O)Nc1nc(C)c(Oc2ccccc2)c(=O)[nH]1	–	–	–	–	–	–	·	·	·
CCN(CC)S(=O)(=O)c1ccc(NC(=O)C(C)N(c2ccc(OC)cc2)S(C)(=O)=O)cc1 (stereo unspecified)	–	–	–	–	–	–	·	·	·
Nc1c(/C=C2/C=CC(=O)C(O)=C2)c(=O)nc2sc(CC(=O)N3CCCC3)nn12	39	–	–	–	–	–	–	36	37
COc1ccc(-c2csc(NC(=O)c3ccccc3S(C)(=O)=O)n2)cc1	–	–	–	–	–	–	·	·	·
CCOc1cc(S(=O)(=O)NCCN2CCOCC2)c(C)cc1C	–	–	–	–	–	–	·	·	·
O=C1NN(c2ccccc2)C(=O)/C1=C/c1ccc(-c2ccc(C(=O)O)cc2)o1	35	–	–	–	–	–	60	–	–
CCOC(=O)N1CCN(C(=O)CN(Cc2ccccc2)S(=O)(=O)c2ccc(OC)c(Cl)c2)CC1	–	–	–	–	–	–	·	·	·
Cc1ccc(S(=O)(=O)N2CCN(C(=O)c3ccccc3)C2C(C)C)cc1 (stereo unspecified)	–	–	–	–	–	–	·	·	·
SMILES	CSN inh	HNF4A DNA FP	CRFR2-BP antag	TPT1 inhibitor	CRFBP-R2 agonist	Rpn11 block	CSN5 deneddyl	MMP2 cntr CSN	Thrombin counter	others
CC(=O)c1cccc(NC(=O)/C=C/c2ccc([N+](=O)[O-])s2)c1	35	–	–	·	–	–	97	–	–
Nc1cc2c3ccccc3ccc2c2ccccc12	46	–	–	·	–	–	82	–	–
CCOC(=O)N1CCN(CC(O)COc2ccc(C(C)C)c(C)c2)CC1 (stereo unspecified)	–	–	–	–	–	–	·	·	·
CCOc1ccc(N=c2scc(-c3ccccc3)n2CCO)cc1	–	–	–	–	–	–	·	·	·
Oc1ccc(C2=Nn3c(nnc3-c3ccco3)SC2)cc1O	38	–	–	–	–	–	·	31	–
O=[N+]([O-])c1ccc(C2=NN(c3ccccc3)C(c3ccco3)C2)cc1 (stereo unspecified)	63	–	–	·	105	·	176	–	–
COc1ccc(/C=C(/C#N)C(=O)Nc2ccc(O)cc2)cc1C(=O)O	–	–	–	–	–	–	·	·	·
O=C1C=C(NCc2ccccc2)c2ccccc2C1=O	72	–	–	·	–	–	77	–	–
COc1cc(/C=C2\SC(=S)N(NC(=O)c3cccc(O)c3)C2=O)ccc1O	50	47	–	·	64	·	96	–	40
NCc1cc2c3c(c1)CCCN3CCC2	63	–	–	–	–	–	88	–	–
CC(=O)OC[C@]12CC[C@H]3[C@@](C)(CC[C@H]4C(C)(C)CCC[C@]34C)[C@@H]1CC(C1=CC(=O)OC1O)O2 (stereo partly specified)	35	–	·	·	·	+	–	–	–
CC(C)(C)C(=O)Nc1ccccc1N1CCN(C(=O)c2ccc(Cl)cc2)CC1	–	–	–	–	–	–	·	·	·
O=C(CSc1nnc(-c2ccco2)c(-c2ccco2)n1)c1ccccc1	37	–	–	–	–	–	98	–	–
CCOC(=O)c1c(-n2c(C)cc(C=O)c2C)sc2c1CCCC2	–	–	–	–	–	–	·	·	·
O=c1[nH]c(CN2CCN(c3ccccc3O)CC2)nc2scc(-c3ccccc3Cl)c12	–	–	–	–	–	–	·	·	·
O=C(CC(c1ccccc1)c1ccccc1O)NCc1ccco1 (stereo unspecified)	–	–	–	–	–	–	·	·	·
CCOC(=O)c1c(NC(=O)C(C)OC(=O)C2=COCCO2)sc2c1CCCC2 (stereo unspecified)	–	–	–	·	–	–	·	·	·
O=C(O)c1ccc(-n2cccc2/C=N\NC(=O)c2cc3cc(Br)ccc3o2)cc1	43	–	–	–	–	–	–	21	22
CC1=C(C(=O)OC(C)C)C(c2ccc(Cl)cc2)n2c(sc(=Cc3ccc(OCC(=O)O)cc3)c2=O)=N1 (stereo unspecified)	84	–	·	·	·	·	–	–	26
N#C/C(=C\c1ccc(F)c(F)c1)C(=O)NC1CCCCC1	–	–	–	–	–	–	·	·	·
